ChEMBL document CHEMBL2331224 (J Med Chem, 2013)
Activity calls are given as the source filed them. No cut-off for these calls is given here.

What was measured:
[1] = test system: Mus musculus; experiment: Toxicity in ICR mouse assessed as increase in blood triglyceride level at 30 mg/kg/day, po for 7 days; assay type: organism-based; set-up: route oral; details: in vivo, 168 h
In short: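 Male ICR mice, 6−7 weeks old, four per cage, grouped by body weight. Oral 30 mg/kg or vehicle (1% ethanol/0.5% CMC in water, 10 mL/kg) once daily for 7 days, body weight recorded daily. After overnight fasting, mice were weighed under ether, and liver was removed and weighed. Serum was analysed on a dry-chemistry analyser for TG, TCHO, ALP, CRE, BUN and other markers. n = 7−23, ANOVA.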

[2] = molecular target: RXR alpha/PPAR gamma (Homo sapiens) (UniProt P37231+P19793); experiment: Transactivation of PPARgamma/RXRalpha (unknown origin) by luciferase reporter gene assay relative to TIPP703; assay type: protein-complex assay
In short: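 Heterodimer reporter in COS-1 cells co-transfected with RXRα (0.5 μg), partner receptor (LXRα for line 2, PPARγ for line 3; 0.5 μg), partner response element-luciferase (4.0 μg), and SEAP. Compound (DMSO below 1%) with ~2.0 × 10⁴ cells/well, 18 h, 37 °C; luciferase normalized to SEAP; triplicate, three runs.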

[3] = molecular target: T1, Retinoic acid receptor RXR-alpha (Homo sapiens) (UniProt P19793); experiment: Partial agonist activity at human RXRalpha by luciferase reporter gene assay
T1 sequence (whole entry): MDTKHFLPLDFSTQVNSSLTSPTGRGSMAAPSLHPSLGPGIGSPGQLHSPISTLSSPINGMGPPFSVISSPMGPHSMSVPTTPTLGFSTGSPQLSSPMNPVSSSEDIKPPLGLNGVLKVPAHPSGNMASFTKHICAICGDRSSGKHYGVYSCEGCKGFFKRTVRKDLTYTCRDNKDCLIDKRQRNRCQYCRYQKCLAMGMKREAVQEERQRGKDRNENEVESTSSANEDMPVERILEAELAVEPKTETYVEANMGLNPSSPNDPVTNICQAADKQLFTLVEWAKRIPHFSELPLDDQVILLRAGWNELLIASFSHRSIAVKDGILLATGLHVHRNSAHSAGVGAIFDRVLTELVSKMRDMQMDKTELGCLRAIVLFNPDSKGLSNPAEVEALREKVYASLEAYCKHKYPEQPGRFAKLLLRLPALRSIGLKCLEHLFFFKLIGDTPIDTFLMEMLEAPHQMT
In short: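 COS-1 cells transfected with RXRα, luciferase reporter under RXR response element, and SEAP control; cells seeded ~2.0 × 10⁴/well with compound (DMSO below 1%), 18 h at 37 °C, 5% CO₂. Luciferase normalized to SEAP, expressed relative to 1 μM LGD1069 as 100%; EC₅₀ from full dose-response curves; triplicate, three experiments.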

[4] = test system: Mus musculus; experiment: Toxicity against KKAy mouse assessed as plasma gammaGTP level at 10 mg/kg/day, po for 14 days (reference value: 5.8 +/- 0.6 IU); assay type: organism-based; set-up: route oral; details: in vivo, 336 h
[5] = molecular target: T2, Retinoic acid receptor alpha (Homo sapiens) (UniProt P10276); experiment: Transactivation of RARalpha (unknown origin) by luciferase reporter gene assay relative to Am80
T2 sequence (whole entry): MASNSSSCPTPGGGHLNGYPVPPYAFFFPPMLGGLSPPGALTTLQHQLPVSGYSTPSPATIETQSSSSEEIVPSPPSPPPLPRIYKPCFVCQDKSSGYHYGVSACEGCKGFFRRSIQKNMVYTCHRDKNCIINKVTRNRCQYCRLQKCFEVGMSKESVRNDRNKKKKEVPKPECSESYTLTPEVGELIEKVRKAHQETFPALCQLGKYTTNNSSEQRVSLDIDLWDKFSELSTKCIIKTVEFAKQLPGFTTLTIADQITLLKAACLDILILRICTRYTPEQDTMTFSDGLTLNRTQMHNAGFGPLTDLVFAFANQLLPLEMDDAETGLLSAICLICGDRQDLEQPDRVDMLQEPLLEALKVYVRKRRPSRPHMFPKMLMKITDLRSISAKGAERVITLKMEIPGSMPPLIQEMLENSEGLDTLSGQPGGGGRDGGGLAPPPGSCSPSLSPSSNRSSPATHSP

[6] = molecular target: T3, Retinoic acid receptor beta (Homo sapiens) (UniProt P10826); experiment: Transactivation of RARbeta (unknown origin) by luciferase reporter gene assay relative to Am80
T3 sequence (whole entry): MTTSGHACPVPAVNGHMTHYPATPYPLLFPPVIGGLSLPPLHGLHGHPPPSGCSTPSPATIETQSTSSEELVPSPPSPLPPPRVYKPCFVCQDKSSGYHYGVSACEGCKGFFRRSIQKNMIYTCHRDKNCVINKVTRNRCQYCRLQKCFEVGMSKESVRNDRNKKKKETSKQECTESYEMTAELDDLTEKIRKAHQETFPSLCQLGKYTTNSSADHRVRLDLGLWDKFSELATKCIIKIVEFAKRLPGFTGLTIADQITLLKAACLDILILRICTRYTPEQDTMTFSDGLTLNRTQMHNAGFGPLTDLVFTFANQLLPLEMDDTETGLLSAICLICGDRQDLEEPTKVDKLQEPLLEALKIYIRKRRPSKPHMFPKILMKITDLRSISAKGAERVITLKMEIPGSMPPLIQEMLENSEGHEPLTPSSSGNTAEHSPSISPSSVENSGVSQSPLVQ

[7] = test system: Rattus norvegicus; experiment: Toxicity in Sprague-Dawley rat assessed as enlargement of spleen at 30 mg/kg, po for 28 days; assay type: organism-based; set-up: dose 30 mg/kg, route oral; details: in vivo, 672 h
In short: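 Male and female SD rats, four weeks old on arrival, two per cage. Oral 30 mg/kg/day or vehicle (1% ethanol/0.5% CMC in water, 5 mL/kg) for 28 days, body weight recorded daily. After overnight fasting and isoflurane anaesthesia, liver, brain, kidney, spleen and testis were weighed, and serum was collected (2000g, 10 min, 4 °C) for blood chemistry.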

[8] = test system: Plasma; experiment: Plasma concentration in ICR mouse at 30 mg/kg, po by HPLC analysis; assay type: ADME, organism-based; set-up: dose 30 mg/kg, route oral; details: read-out: Cp, in vivo
In short: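 Six-week-old male ICR mice (n = 6−9) got a single oral 30 mg/kg dose in 1% ethanol/0.5% CMC in water, 10 mL/kg. Plasma was extracted with ethyl acetate and reconstituted in methanol. Reversed-phase HPLC (ODS-3, 40 °C, methanol:33.3 mM ammonium acetate pH 5.0 85:15, UV 280 nm), quantified against an authentic-compound calibration plot.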

[9] = test system: Mus musculus; experiment: Toxicity against KKAy mouse assessed as plasma ALT level at 10 mg/kg/day, po for 14 days (reference value: 17.6 +/- 0.9 IU); assay type: organism-based; set-up: route oral; details: in vivo, 336 h

Cc1cc2c(cc1-n1c(C(F)(F)F)nc3cc(C(=O)O)ccc31)C(C)(C)CCC2(C)C
Activity [1]: Non-toxic | Activity [2]: Active | Activity [3]: Active | Activity [4]: 6.3 IU | Activity [5]: Active | Activity [6]: Active | Activity [7]: Toxic | concentration [8]: > 6 µM | Activity [9]: 17.3 IU
